Source: ChEMBL document CHEMBL4311952, “Discovery and Development of a Series of Pyrazolo[3,4-d]pyridazinone Compounds as the Novel Covalent Fibroblast Growth Factor Receptor Inhibitors by the Rational Drug Design” (J Med Chem, 2019)
Converted amounts (≈) assume the structure as drawn.

Assays:
[1] = Kinetic solubility of the compound in pH 7.4 PBS by nephelometric method; format: physicochemical; details: read-out: Kinetic_solubility
[2] = Half life in mouse liver microsomes at 0.1 uM in presence of NADPH by LC-MS/MS analysis; format: ADME, Microsome; details: for half-life at 0.1 µM: liver microsomes
Outline: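 Mouse liver microsomes at 0.33 mg/mL protein with 5 mM MgCl2, 0.1 μM compound, 1 mM NADPH, 0.1 M Tris/HCl pH 7.4, final DMSO 0.01%. Pre-warmed 10 min at 37 °C, started with NADPH. Sampled at 0, 7, 17, 30 and 60 min, quenched with methanol, analysed by LC-MS/MS in duplicate. T1/2 = -0.693/k from first-order consumption.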

[3] = Tmax in Sprague-Dawley rat at 10 mg/kg, iv by LC-MS/MS analysis; format: ADME, organism-based; details: in vivo
Outline: (§1)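 SD rats dosed in 5% DMSO + 5% Tween-80 in 90% saline, IV 10 mg/kg, PO 20 mg/kg or IP 20 mg/kg; blood collected and centrifuged to plasma, which was deproteinized with methanol containing internal standard, diluted and re-centrifuged; concentrations by LC/MS/MS.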

[4] = Cmax in Sprague-Dawley rat at 10 mg/kg, iv by LC-MS/MS analysis; format: ADME, organism-based; parameters: dose 10 mg/kg, route intravenous; details: in vivo
Outline: (§2)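 SD rats dosed IV 10 mg/kg, PO 20 mg/kg or IP 20 mg/kg in 5% DMSO + 5% Tween-80 in 90% saline. Blood collected after dosing and spun to plasma. Plasma deproteinized with methanol containing internal standard, centrifuged, diluted with methanol and spun again. Compound in supernatant quantified by LC/MS/MS.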

[5] = AUC (0 to t) in Sprague-Dawley rat at 10 mg/kg, iv by LC-MS/MS analysis; format: ADME, organism-based; details: in vivo; outline: as §2
[6] = AUC (0 to infinity) in Sprague-Dawley rat at 10 mg/kg, iv by LC-MS/MS analysis; format: ADME, organism-based; parameters: dose 10 mg/kg, time infinity, route intravenous; details: in vivo; outline: as §2
[7] = MRT in Sprague-Dawley rat at 10 mg/kg, iv by LC-MS/MS analysis; format: ADME, organism-based; details: in vivo; outline: as §1
[8] = Half life in Sprague-Dawley rat at 10 mg/kg, iv by LC-MS/MS analysis; format: ADME, organism-based; details: in vivo; outline: as §2
[9] = Clearance in Sprague-Dawley rat at 10 mg/kg, iv by LC-MS/MS analysis; format: ADME, organism-based; details: in vivo; outline: as §2
[10] = Tmax in Sprague-Dawley rat at 20 mg/kg, po by LC-MS/MS analysis; format: ADME, organism-based; details: in vivo; outline: as §1
[11] = Cmax in Sprague-Dawley rat at 20 mg/kg, po by LC-MS/MS analysis; format: ADME, organism-based; parameters: dose 20 mg/kg, route oral; details: in vivo; outline: as §2
[12] = AUC (0 to t) in Sprague-Dawley rat at 20 mg/kg, po by LC-MS/MS analysis; format: ADME, organism-based; details: in vivo; outline: as §2
[13] = AUC (0 to infinity) in Sprague-Dawley rat at 20 mg/kg, po by LC-MS/MS analysis; format: ADME, organism-based; parameters: dose 20 mg/kg, route oral, time infinity; details: in vivo; outline: as §2
[14] = MRT in Sprague-Dawley rat at 20 mg/kg, po by LC-MS/MS analysis; format: ADME, organism-based; details: in vivo; outline: as §1
[15] = Half life in Sprague-Dawley rat at 20 mg/kg, po by LC-MS/MS analysis; format: ADME, organism-based; details: in vivo; outline: as §2
[16] = Oral bioavailability in Sprague-Dawley rat at 20 mg/kg by LC-MS/MS analysis; format: ADME, organism-based; details: in vivo; outline: as §1
[17] = Stability in rat blood assessed as parent compound remaining at 5 uM measured after 5 hrs by LC-MS/MS analysis; format: ADME, tissue-based; details: read-out: Stability
Outline: (§3)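 Compound at 5 μM in fresh rat blood at 37 °C; samples at 0, 0.5, 1.0, 2.0 and 5.0 h, stopped by methanol protein precipitation; percentage of residual parent measured by LC-MS/MS.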

[18] = Volume of distribution at steady state in Sprague-Dawley rat at 10 mg/kg, iv by LC-MS/MS analysis; format: ADME, organism-based; details: in vivo; outline: as §1
[19] = Tmax in Sprague-Dawley rat at 20 mg/kg, ip by LC-MS/MS analysis; format: ADME, organism-based; details: in vivo; outline: as §1
[20] = Cmax in Sprague-Dawley rat at 20 mg/kg, ip by LC-MS/MS analysis; format: ADME, organism-based; parameters: dose 20 mg/kg, route intraperitoneal; details: in vivo; outline: as §2
[21] = AUC (0 to t) in Sprague-Dawley rat at 20 mg/kg, ip by LC-MS/MS analysis; format: ADME, organism-based; details: in vivo; outline: as §2
[22] = AUC (0 to infinity) in Sprague-Dawley rat at 20 mg/kg, ip by LC-MS/MS analysis; format: ADME, organism-based; parameters: dose 20 mg/kg, time infinity, route intraperitoneal; details: in vivo; outline: as §2
[23] = MRT in Sprague-Dawley rat at 20 mg/kg, ip by LC-MS/MS analysis; format: ADME, organism-based; details: in vivo; outline: as §1
[24] = Half life in Sprague-Dawley rat at 20 mg/kg, ip by LC-MS/MS analysis; format: ADME, organism-based; details: in vivo; outline: as §2
[25] = Drug metabolism in mouse liver microsomes at 3 uM measured after 180 mins by UPLC-UV/Q-TOF MS analysis; format: ADME, Microsome; details: 3 h
[26] = Drug metabolism in human liver microsomes assessed as oxidation at 3 uM measured after 180 mins by UPLC-UV/Q-TOF MS analysis; format: ADME, Microsome; details: 3 h
[27] = Drug metabolism in monkey liver microsomes assessed as oxidation at 3 uM measured after 180 mins by UPLC-UV/Q-TOF MS analysis; format: ADME, Macaca mulatta, Microsome; details: rhesus monkey, 3 h
[28] = Drug metabolism in dog liver microsomes assessed as oxidation at 3 uM measured after 180 mins by UPLC-UV/Q-TOF MS analysis; format: ADME, Canis lupus familiaris, Microsome; details: 3 h
[29] = Drug metabolism in rat liver microsomes assessed as oxidation at 3 uM measured after 180 mins by UPLC-UV/Q-TOF MS analysis; format: ADME, Microsome; details: 3 h
[30] = Drug metabolism in mouse liver microsomes assessed as oxidation at 3 uM measured after 180 mins by UPLC-UV/Q-TOF MS analysis; format: ADME, Microsome; details: 3 h
[31] = Drug metabolism in human liver microsomes assessed as amino demethylation at 3 uM measured after 180 mins by UPLC-UV/Q-TOF MS analysis; format: ADME, Microsome; details: 3 h
[32] = Drug metabolism in monkey liver microsomes assessed as amino demethylation at 3 uM measured after 180 mins by UPLC-UV/Q-TOF MS analysis; format: ADME, Macaca mulatta, Microsome; details: rhesus monkey, 3 h
[33] = Drug metabolism in dog liver microsomes assessed as amino demethylation at 3 uM measured after 180 mins by UPLC-UV/Q-TOF MS analysis; format: ADME, Canis lupus familiaris, Microsome; details: 3 h
[34] = Drug metabolism in rat liver microsomes assessed as amino demethylation at 3 uM measured after 180 mins by UPLC-UV/Q-TOF MS analysis; format: ADME, Microsome; details: 3 h
Outline: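 Human, mouse, rat, dog or monkey liver fractions (1.0×10^6 cells/mL) in William's medium E (pH 7.4) with 3.0 μM substrate, 37 °C for 180 min. Stopped with equal volume ice-cold acetonitrile. Duplicates pooled per species, spun, dried under nitrogen, reconstituted in acetonitrile/water 10:90. Metabolites profiled by UPLC-UV/Q-TOF MS.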

[35] = Drug metabolism in mouse liver microsomes assessed as amino demethylation at 3 uM measured after 180 mins by UPLC-UV/Q-TOF MS analysis; format: ADME, Microsome; details: 3 h
[36] = Stability in rat blood at 5 uM measured after 5 hrs by LC-MS/MS analysis; format: ADME, tissue-based; outline: as §3

SMILES: CC(=O)c1ccccc1O
- solubility kinetic [1]: 50 µM (≈ 6.81 µg/mL)

SMILES: C=CC(=O)Nc1ccc(-n2nc3c(=O)[nH]nc(N)c3c2-c2oc3ccc(C)cc3c2C)cc1
- solubility kinetic [1]: 20 µM (≈ 8.81 µg/mL)
- half-life at 0.1 µM [2]: 0.517 h
- Tmax [3]: 4.98 min
- Cmax [4]: 1880 ng/mL
- AUC(0-t) [5]: 1090 ng·h/mL
- AUC(0-inf) [6]: 1270 ng·h/mL
- MRT ([7]; Sprague-Dawley, read-out: MRT): 5.04 h
- half-life [8]: 6.25 h
- clearance ([9]; Sprague-Dawley): 143 mL/min/kg
- Tmax [10]: 0.861 h
- Cmax [11]: 12.9 ng/mL
- AUC(0-t) [12]: 6.4 ng·h/mL
- AUC(0-inf) [13]: 6.4 ng·h/mL
- MRT [14]: 2.17 h
- half-life [15]: 1.77 h
- bioavailability [16]: 0.29%

SMILES: Cc1ccc2oc(-c3c4c(N)n[nH]c(=O)c4nn3-c3ccc(NC(=O)/C=C/CN4CCOCC4)cc3)c(C)c2c1
- solubility kinetic [1]: 50 µM (≈ 27 µg/mL)

SMILES: Cc1c(-c2c3c(N)n[nH]c(=O)c3nn2-c2ccc(NC(=O)/C=C/CN(C)C)cc2)oc2ccc(Br)cc12
- solubility kinetic [1]: 50 µM (≈ 28.1 µg/mL)

SMILES: Cc1c(-c2c3c(N)n[nH]c(=O)c3nn2-c2ccc(NC(=O)/C=C/CN(C)C)cc2)oc2ccc(Cl)cc12
- solubility kinetic [1]: 200 µM (≈ 104 µg/mL)
- t1/2 ([2]; microsomes, 0.1 µM): 1.72 h
- remaining at 5 h, 5 µM [17]: 20%
- AUC(0-t) [5]: 4310 ng·h/mL
- AUC(0-inf) [6]: 4410 ng·h/mL
- MRT [7]: 1.64 h
- half-life [8]: 8.55 h
- CL [9]: 37.8 mL/min/kg
- Vdss [18]: 28 L/kg
- Tmax [10]: 0.5 h
- Cmax [11]: 7.3 ng/mL
- AUC(0-t) [12]: 32.6 ng·h/mL
- AUC(0-inf) [13]: 51.5 ng·h/mL
- MRT [14]: 7.33 h
- half-life [15]: 21.6 h
- bioavailability [16]: 0%
- Tmax [19]: 0.5 h
- Cmax [20]: 5040 ng/mL
- AUC(0-t) [21]: 16800 ng·h/mL
- AUC(0-inf) [22]: 17000 ng·h/mL
- MRT [23]: 3.3 h
- half-life [24]: 4.63 h
- Drug metabolism [25]: 20%
- Drug metabolism [26]: Metabolite_Detected
- Drug metabolism [27]: Metabolite_Detected
- Drug metabolism [28]: Metabolite_Detected
- Drug metabolism [29]: Metabolite_Detected
- Drug metabolism [30]: Metabolite_Detected
- Drug metabolism [31]: Metabolite_Detected
- Drug metabolism [32]: Metabolite_Detected
- Drug metabolism [33]: Metabolite_Detected
- Drug metabolism [34]: Metabolite_Detected
- Drug metabolism [35]: Metabolite_Detected

SMILES: Cc1ccc2oc(-c3c4c(N)n[nH]c(=O)c4nn3-c3ccc(NC(=O)/C=C/CN(C)C)cc3)c(C)c2c1
- solubility kinetic [1]: 50 µM (≈ 24.9 µg/mL)
- half-life at 0.1 µM [2]: 1.05 h
- Stability [36]: Stable

SMILES: C=CC(=O)Nc1ccc(-n2nc3c(=O)[nH]nc(N)c3c2-c2oc3ccc(Cl)cc3c2C)cc1
- solubility kinetic [1]: 20 µM (≈ 9.22 µg/mL)
- half-life at 0.1 µM [2]: 0.483 h

SMILES: CC(=O)c1cc(Br)ccc1O
- solubility kinetic [1]: 50 µM (≈ 10.8 µg/mL)
